MIN6 prolif: MIN6 beta-cell proliferation induction | MIN6 cells proliferation, ATPlite luminescence, 48 h; cells starved in 0.2% serum; 100% = growth in 10% serum | 330,000 tested, 0.29% active | proliferation, % at 10 µM | AID 2380;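 active = compounds whose signal lies at least 3.5 SD above the mean of all wells on their plate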;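 also: 0% = DMSO-treated cells in low-serum medium and 100% = 10% serum control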
Calb FLC: C. albicans growth modulation with fluconazole | growth inhibition, % (test concentration not listed) | 300,000 tested, 0.57% active | C. albicans CaCi-2 + fluconazole, Alamar Blue growth, 48 h;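 active = growth inhibition above about 58% in most replicates, limit read from the data, passing the limit was not always enough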;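 also: all wells also contain fluconazole at 8 µg/ml as a sub-toxic cotreatment; 0% = median of DMSO wells and 100% = median of geldanamycin control wells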
SR-BI HDL uptake: blocks mouse SR-BI lipid uptake from DiI-HDL. inhibition, % at 12.5 µM. ldlA[mSR-BI] CHO cells, DiI-HDL uptake fluorescence, 3 h. Q61009. 320,000 tested, 0.96% active. AID 488896;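 active = mean replicate inhibition of at least 70% and a set share of replicates each scoring 70 or more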;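 also: 0% = median of neutral control wells and 100% = median of positive control wells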
Target sequence (Q61009 whole entry, looked up): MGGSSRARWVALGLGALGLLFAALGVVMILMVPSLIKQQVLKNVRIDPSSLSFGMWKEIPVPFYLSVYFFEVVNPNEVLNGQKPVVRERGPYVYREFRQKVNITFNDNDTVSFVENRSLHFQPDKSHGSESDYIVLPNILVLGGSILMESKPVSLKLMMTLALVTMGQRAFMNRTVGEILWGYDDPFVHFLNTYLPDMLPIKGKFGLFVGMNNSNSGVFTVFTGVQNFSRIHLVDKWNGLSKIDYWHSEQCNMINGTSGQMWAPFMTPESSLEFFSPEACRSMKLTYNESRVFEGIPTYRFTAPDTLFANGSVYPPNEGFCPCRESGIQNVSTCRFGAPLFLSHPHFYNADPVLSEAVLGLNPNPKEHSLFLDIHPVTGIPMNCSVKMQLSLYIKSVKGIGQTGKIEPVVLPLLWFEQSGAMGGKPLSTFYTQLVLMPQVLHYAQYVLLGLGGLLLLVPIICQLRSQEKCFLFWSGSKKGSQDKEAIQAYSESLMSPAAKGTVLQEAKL
SR-BI DiI-HDL act: SR-BI HDL lipid transfer activation | AID 504775 | 320,000 tested, 0.096% active | activation, % at 12.5 µM | CHO ldlA[mSR-BI] cells, DiI-HDL uptake fluorescence, 3 h; 100 = double the neutral-control signal;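 active = mean replicate activation of at least 60% and every replicate at or above 60%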;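 also: 0% = median plate neutral-control signal and 100% = twice that signal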
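Material: SR-BI-overexpressing, LDLR-lacking CHO cells | Dosing: Single compound concentration, delivered by pin transfer | Probe or stimulus: Labelled HDL, 10 µg/mL | Signal: Bottom-read cell fluorescence after medium removal, ex 550/em 595 nm | Schedule: 3 h, 37 °C | Evaluation: HDL uptake via cellular fluorescence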
Insulin prom up: MIN6 insulin promoter up-regulation | MIN6 insulin promoter-GFP reporter, high-content imaging; stronger effect = higher value | z-score at 5 µM | 190,000 tested, 0.3% active | AID 1625;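 active = z-score above 3 at 5 µM with at least 500 cells counted in the well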
m5-HT2A agonist: activates the mouse 5-HT2A serotonin receptor; activation, % at 7.6 µM; 360,000 tested, 0.66% active; CHO-K1 mHTR2A beta-arrestin complementation, luminescence; percent of 30 µM serotonin response;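 active = activation above a run cutoff, the mean activation of all tested compounds plus 3 SD, cut at about 14% in these data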;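 also: 0% = plate median of compound wells and 100% = 30 µM serotonin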
The depositor's hits bear a star; ? = inconclusive; . = not tested or not shown. The list is not random: actives were taken first. Their share in the collection is about 2.4%.

SMILES | MIN6 prolif | Calb FLC | SR-BI HDL uptake | SR-BI DiI-HDL act | Insulin prom up | m5-HT2A agonist
Cc1ccc(C(=O)Nc2nc3ccc(S(C)(=O)=O)cc3s2)o1 | -5 | -4 | -95 | 95* | . | 0
COc1cc(/C=C(\C#N)c2nc3ccccc3[nH]2)c([N+](=O)[O-])cc1OCc1ccccc1 | -6 | 8 | 85* | -85 | -0.35 | -3
CCn1c(=O)c(C2=NS(=O)(=O)c3ccccc3N2)c(O)c2ccccc21 | . | . | . | . | 0.89 | .
O=C(O)c1ccc[n+](Cc2ccc([N+](=O)[O-])cc2)c1 | -2 | -8 | . | . | . | 5
COc1ccc(OC)c(NC(=O)C(=O)/C=C(\O)c2cc(OC)ccc2OC)c1 | 0 | 104* | 28 | -28 | 0.9 | -2
Oc1ccc(C[C@H]2CNC(=S)N2CC2CCCN2C[C@H](Cc2ccc(O)cc2)N2C[C@H](Cc3ccc(O)cc3)N(CC3CCCCCC3)C2=S)cc1 (some centres not stated) | . | . | -186 | 186* | . | -6
COCCNC(=O)CN1CCCCCC1 | -1 | -13 | -26 | 26 | 0.4 | -1
CC1(C)O[C@@H]2C[C@H]3[C@@H]4CCC5=CC(=O)C=C[C@]5(C)[C@@]4(F)[C@@H](O)C[C@]3(C)[C@]2(C(=O)CO)O1 | -2 | . | -1 | 4 | . | 7
O=[N+]([O-])c1cccc(-c2ccc(C(=S)N3CCOCC3)o2)c1 | 0 | 24 | 60 | -60 | 0.02 | -4
C=CC[n+]1ccc(/C=C2\C=Cc3cc(C)ccc3N2CC)c2ccccc21 | . | . | 92* | -92 | . | -4
COc1cccc(/C=N/Nc2nc(Nc3ccccc3)nc(-n3nc(C)cc3C)n2)c1O | -4 | 5 | 64 | -64 | ? | -31
O=C(Nc1ccccc1Cl)c1cccc(NS(=O)(=O)c2ccccc2)c1 | . | . | . | . | -0.42 | .
CS(=O)(=O)c1ccc(Cl)c(NC(=O)c2ccc(-n3cncn3)c([N+](=O)[O-])c2)c1 | . | . | . | . | . | 4
COc1ccc(/C=C/C(=O)O)cc1COc1cccc(C)c1 | 0 | 1 | 10 | -10 | 0.84 | 2
CSc1ccc(/C=C/C(=O)Nc2ccccc2)cc1 | -5 | 119* | 57 | -57 | 0.14 | -10
COC(=O)N/N=C/c1cc(Br)ccc1O | -2 | -5 | -12 | 12 | 0.3 | -3
COc1ccc(Br)cc1S(=O)(=O)NCCN1CCOCC1 | 1 | -15 | 3 | -3 | 0.18 | 8
COc1ccc(/C(C)=N/Nc2ncc(Cl)cc2Cl)c(O)c1 | 0 | -9 | 106* | -106 | -0.55 | -8
CCCCn1c(Oc2ccc(C(=O)OC)cc2)nc2c1c(=O)n(C)c(=O)n2C | -1 | -2 | 92* | -92 | -0.23 | -3
CC1=NN(C(C#N)c2ccccc2O)C(C)(C)C1 (configuration not stated) | -1 | -10 | -11 | 11 | -0.15 | 4
COc1ccc(-c2ccc3c(c2)S(=O)(=O)c2cccc(C(=O)NC[C@@H]4CCCO4)c2C3=O)cc1OC | 5 | . | 50 | -50 | . | 15*
Cc1ccc(NC(=O)c2cc(C(=O)c3cc(Cl)ccc3O)cn(-c3ccc(C)cc3)c2=O)cc1 | -3 | -3 | 83* | -83 | -1.3 | 3
Cc1ccc(NC(=O)c2cc(NC(=O)c3ccco3)ccc2N2CCOCC2)cc1Cl | -2 | -7 | 74* | -74 | -1.3 | -4
COc1ccc(S(=O)(=O)N2CCOC2CNC(=O)C(=O)NCCCn2ccnc2)cc1OC (configuration not stated) | -1 | 4 | -9 | 9 | 0.6 | -6
O=C(/C=C/c1cccs1)NC(=S)NNC(=O)c1ccccc1O | -5 | 118* | 101* | -101 | -4.8 | 3
Cc1nn(-c2ccccc2)c(N2CCCC2)c1/C=N/Nc1ccc(S(N)(=O)=O)cc1[N+](=O)[O-] | -5 | 22 | 80* | -80 | -1.1 | 0
O=C(CCl)Nc1cccc2ncccc12 | -3 | -2 | -6 | 6 | 4* | 2
CC(=O)Nc1ccc(CCCCc2ccc(NC(C)=O)cc2)cc1 | . | . | 12 | -12 | . | 2

Screens: PubChem BioAssay, several laboratories
